Measured values taken from ChEMBL document CHEMBL1153027, “Synthesis of quinolinyl and isoquinolinyl phenyl ketones as novel agonists for the cannabinoid CB2 receptor” (Bioorg Med Chem, 2009).

Experiments:
[1] = target: Cannabinoid receptor 1 (Rattus norvegicus) (UniProt P20272); assay: Agonist activity at rat cerebellar membrane CB1 receptor at 10 uM by [35]GTPgammaS binding assay relative to basal level; format: functional
Outline: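 Rat cerebellar membranes (CB1) used to screen for CB1 agonism and antagonism, per a previously described method. [35S]GTPγS binding with compounds at 10 µM. Results given as % basal; mean ± SEM of at least three duplicate experiments.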

Cannabinoid receptor 2 [2] = target: T1, Cannabinoid receptor 2 (Homo sapiens, UniProt P34972); assay: Agonist activity at human CB2 receptor expressed in CHO cells at 10 uM by [35]GTPgammaS binding assay relative to HU210; format: functional, cell-based
Outline: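 Human CB2 stably expressed in CHO cells; agonist-stimulated binding of the nonhydrolyzable GTP analogue [35S]GTPγS, run as described by Savinainen et al. Single test concentration 10 µM. Response expressed as percentage of the full CB1/CB2 agonist HU-210. Mean ± SEM of at least three experiments performed in duplicate.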

Cannabinoid receptor 2 [3] = target: T1, Cannabinoid receptor 2; assay: Agonist activity at human CB2 receptor expressed in CHO cells by [35]GTPgammaS binding assay; format: functional, cell-based
Outline: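 hCB2 stably expressed in CHO cells; [35S]GTPγS binding stimulated by agonist, procedure of Savinainen et al. Full concentration–response curves were run only for compounds giving over 50% relative activity at 10 µM. EC50 and Emax were obtained by nonlinear regression fitted to a sigmoidal concentration–response equation.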

Chain of Cannabinoid receptor 1 (Rattus norvegicus) (P20272 whole entry): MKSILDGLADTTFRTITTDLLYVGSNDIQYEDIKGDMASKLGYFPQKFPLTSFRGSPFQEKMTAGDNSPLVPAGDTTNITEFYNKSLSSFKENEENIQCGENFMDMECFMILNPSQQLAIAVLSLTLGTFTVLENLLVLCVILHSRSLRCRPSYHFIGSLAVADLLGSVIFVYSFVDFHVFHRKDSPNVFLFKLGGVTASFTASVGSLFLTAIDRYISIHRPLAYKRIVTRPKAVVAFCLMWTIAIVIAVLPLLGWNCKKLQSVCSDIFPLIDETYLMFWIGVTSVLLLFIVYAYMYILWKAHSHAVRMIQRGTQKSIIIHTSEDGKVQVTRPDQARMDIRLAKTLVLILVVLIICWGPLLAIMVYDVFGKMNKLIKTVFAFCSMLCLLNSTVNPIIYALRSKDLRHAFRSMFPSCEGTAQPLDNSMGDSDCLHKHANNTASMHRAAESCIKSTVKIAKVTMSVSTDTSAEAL
T1 sequence (P34972 whole entry): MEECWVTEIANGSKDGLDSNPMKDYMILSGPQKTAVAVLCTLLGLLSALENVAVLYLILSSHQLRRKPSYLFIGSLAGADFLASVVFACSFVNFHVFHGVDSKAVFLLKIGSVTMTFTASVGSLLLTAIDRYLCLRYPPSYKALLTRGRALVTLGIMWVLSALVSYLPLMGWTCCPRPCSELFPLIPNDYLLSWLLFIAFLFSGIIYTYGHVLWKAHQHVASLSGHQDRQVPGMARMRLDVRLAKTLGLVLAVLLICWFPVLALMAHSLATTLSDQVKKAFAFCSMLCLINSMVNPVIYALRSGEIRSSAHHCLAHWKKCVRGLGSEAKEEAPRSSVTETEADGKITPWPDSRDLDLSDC

| SMILES | Activity [1] [%] | Emax (Cannabinoid receptor 2 [2]) [%] | EC50 (Cannabinoid receptor 2 [3]) [nM] |
| --- | --- | --- | --- |
| O=C(c1ccc(Cl)c(Cl)c1)c1ccc2ccccc2n1 | 100 | – | – |
| O=C(c1ccc(Cl)cc1)c1ccc2ccccc2n1 | 101 | 63 | 3980 |
| COc1cccc(C(=O)c2nccc3ccccc23)c1 | 112 | – | – |
| CN(C)c1ccc(C(=O)c2nccc3ccccc23)cc1 | 99 | 68 | 2510 |
| O=C(c1ccccc1)c1nccc2ccccc12 | 102 | – | – |
| O=C(c1ccc(F)cc1)c1nccc2ccccc12 | 104 | – | – |
| O=C(c1ccc(Cl)c(Cl)c1)c1nccc2ccccc12 | 111 | – | – |
| COc1ccc(C(=O)c2nccc3ccccc23)cc1 | 85 | – | – |
| COc1cccc(C(=O)c2ccc3ccccc3n2)c1 | 102 | 54 | 2000 |
| O=C(c1ccccc1C(F)(F)F)c1nccc2ccccc12 | 112 | 72 | 501 |
| O=C(c1ccc(F)cc1)c1ccc2ccccc2n1 | 99 | – | – |
| O=C(c1cccc(F)c1)c1nccc2ccccc12 | 99 | – | – |
| O=C(c1cccc(F)c1)c1ccc2ccccc2n1 | 106 | – | – |
| CN(C)c1ccccc1C(=O)c1ccc2ccccc2n1 | 101 | 91 | 794 |
| O=C(c1cccc(C(F)(F)F)c1)c1ccc2ccccc2n1 | 102 | 42 | 5010 |
| CN(C)c1ccccc1C(=O)c1nccc2ccccc12 | 116 | 95 | 631 |
| O=C(c1ccc(C(F)(F)F)cc1)c1ccc2ccccc2n1 | 105 | – | – |
| O=C(c1ccc2ccccc2n1)c1ccccc1C(F)(F)F | 102 | 87 | 2000 |
| O=C(c1cc(C(F)(F)F)cc(C(F)(F)F)c1)c1nccc2ccccc12 | 101 | – | – |
| CN(C)c1ccc(C(=O)c2ccc3ccccc3n2)cc1 | 101 | 62 | 6310 |
| CCCOc1ccc(C(=O)c2ccc3ccccc3n2)cc1 | 108 | – | – |
| O=C(c1ccc(C(F)(F)F)cc1)c1nccc2ccccc12 | 95 | 57 | 3160 |
| O=C(c1cccc(C(F)(F)F)c1)c1nccc2ccccc12 | 106 | – | – |
| COc1ccc(C(=O)c2ccc3ccccc3n2)cc1 | 108 | – | – |
| CC(C)Oc1ccc(C(=O)c2ccc3ccccc3n2)cc1 | 102 | – | – |
| O=C(c1cc(C(F)(F)F)cc(C(F)(F)F)c1)c1ccc2ccccc2n1 | 108 | – | – |
| COc1ccccc1C(=O)c1ccc2ccccc2n1 | 106 | 53 | 2510 |
| CCOc1ccc(C(=O)c2ccc3ccccc3n2)cc1 | 100 | – | – |
| O=C(c1ccccc1)c1ccc2ccccc2n1 | 103 | 52 | 7940 |
| O=C(c1ccc(Cl)cc1)c1nccc2ccccc12 | 101 | – | – |
